Experimental data taken from ChEMBL document CHEMBL4266053, “Puromycins B-E, Naturally Occurring Amino-Nucleosides Produced by the Himalayan Isolate Streptomyces sp. PU-14G” (J Nat Prod, 2018).
In brackets after ≈: the same amount, converted by molar mass. Activity calls are given as the source filed them. No cut-off for these calls is given here.

What was measured:
A549 [1] = assay: Cytotoxicity against human A549 cells assessed as decrease in cell viability after 48 hrs; type: functional, cell-based; conditions: A549, 48 h
Method in brief: (§1)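 Human cancer cell line viability assay run in triplicate with 48 h compound exposure. IC50 derived from viability data. Actinomycin D served as the positive control.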

Micrococcus luteus = assay: Antibacterial activity against Micrococcus luteus NRRL B-287 after 16 to 48 hrs; type: functional
Method in brief: (§2)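 Bacterial MIC assay run in triplicate and read after 16−48 h incubation. Kanamycin and ampicillin served as positive controls.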

PC-3 [2] = assay: Cytotoxicity against human PC3 cells assessed as decrease in cell viability after 48 hrs; type: functional, cell-based; conditions: PC-3, 48 h; method in brief: as §1
Bacillus spizizenii = assay: Antibacterial activity against Bacillus subtilis ATCC 6633 after 16 to 48 hrs; type: functional; method in brief: as §2
Mycolicibacterium aurum = assay: Antimycobacterial activity against Mycobacterium aurum ATCC 23366 after 16 to 48 hrs; type: functional; method in brief: as §2
Staphylococcus aureus = assay: Antibacterial activity against Staphylococcus aureus ATCC 6538 after 16 to 48 hrs; type: functional; method in brief: as §2
A549 [3] = assay: Cytotoxicity against human A549 cells assessed as decrease in cell viability at 100 uM after 48 hrs; type: functional, cell-based
Method in brief: (§3)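 Cell viability measured in triplicate after 48 h exposure to a single 100 μM concentration. Actinomycin D served as the positive control.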

PC-3 [4] = assay: Cytotoxicity against human PC3 cells assessed as decrease in cell viability at 100 uM after 48 hrs; type: functional, cell-based; method in brief: as §3

| MIC (Micrococcus luteus) [µM] | MIC (Bacillus spizizenii) [µM] | MIC (Mycolicibacterium aurum) [µM] | MIC (Staphylococcus aureus) [µM] | SMILES | IC50 (A549 [1]) [nM] | IC50 (PC-3 [2]) [nM] | Activity (A549 [3]) | Activity (PC-3 [4]) |
| --- | --- | --- | --- | --- | --- | --- | --- | --- |
| 4 to 30 (≈ 1.89 to 14.1 µg/mL) | 4 to 30 (≈ 1.89 to 14.1 µg/mL) | 4 to 30 (≈ 1.89 to 14.1 µg/mL) | 4 to 30 (≈ 1.89 to 14.1 µg/mL) | COc1ccc(C[C@H](N)C(=O)N[C@H]2[C@@H](O)[C@H](n3cnc4c(N(C)C)ncnc43)O[C@@H]2CO)cc1 [PUROMYCIN] | 300 | 300 |  |  |
|  |  |  |  | CC(=O)N[C@H]1[C@@H](O)[C@H](n2cnc3c(N(C)C)ncnc32)O[C@@H]1CO |  |  | Active | Active |
|  |  |  |  | CC(=O)N[C@@H](CC(C)C)C(=O)N[C@H]1[C@@H](O)[C@H](n2cnc3c(N(C)C)ncnc32)O[C@@H]1CO |  |  | Active | Active |
|  |  |  |  | COc1ccc(C[C@H](NC(C)=O)C(=O)N[C@H]2[C@@H](O)[C@H](n3cnc4c(N(C)C)ncnc43)O[C@@H]2CO)cc1 |  |  | Active | Active |
|  |  |  |  | COc1ccc(C[C@H](O)C(=O)N[C@H]2[C@@H](O)[C@H](n3cnc4c(N(C)C)ncnc43)O[C@@H]2CO)cc1 |  |  | Active | Active |
